Assay results reported in ChEMBL document CHEMBL1944562, “Design, synthesis of some new (2-aminothiazol-4-yl)methylester derivatives as possible antimicrobial and antitubercular agents” (2012).
≈ marks a conversion by molar mass, not a printed value.

Columns and labels:
Assay type in all cases: functional
[1] = tested on: Pseudomonas aeruginosa; experiment: Antibacterial activity against Pseudomonas aeruginosa ATCC 27853 at MIC after 3 to 4 days
Outline: (§1)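 Agar well diffusion on seeded agar plates, 20 mL agar per dish, dried 1 h at 37 °C. Wells punched and loaded with test compound in DMSO at its MIC. DMSO-only control. Plates run in triplicate and kept 3-4 days at 37 °C. Inhibition zone diameter measured.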

[2] = tested on: Talaromyces marneffei; experiment: Antifungal activity against Penicillium marneffei at MIC after 3 to 4 days
Outline: (§2)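 Fungal suspension made by transferring a loopful of culture to 3 mL saline and seeding agar plates, 20 mL agar per dish, dried 1 h at 37 °C. Punched wells loaded with test compound in DMSO at its MIC. DMSO-only control. Triplicate plates held 3-4 days at 37 °C. Inhibition zone diameter measured.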

[3] = tested on: Candida albicans; experiment: Antifungal activity against Candida albicans at MIC after 3 to 4 days; outline: as §2
[4] = tested on: Escherichia coli; experiment: Antibacterial activity against Escherichia coli ATCC 25922 after 16 to 18 hrs by […]
[5] = tested on: Klebsiella pneumoniae; experiment: Antibacterial activity against Klebsiella pneumoniae at MIC after 3 to 4 days; outline: as §1
[6] = tested on: Mycobacterium tuberculosis; experiment: Antitubercular activity against Mycobacterium tuberculosis H37Rv assessed as growth inhibition after 7 days by resazurin assay
Outline: (§3)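 M. tuberculosis H37Rv ATCC 27294 grown in Middlebrook 7H9 broth with 10% OADC and adjusted to McFarland 2. Culture was diluted 1:4 into fresh medium. Compounds came from 2 mg/mL DMF stocks, screened first at 1, 10 and 100, then at 0.3125–5. DMF-only controls were included. After 7 days at 37 °C, 0.01% resazurin was added; a blue-to-pink change marked growth, and the MIC was read.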

[7] = tested on: Pseudomonas aeruginosa; experiment: Antibacterial activity against Pseudomonas aeruginosa ATCC 27853 after 16 to 18 hrs by […]
[8] = tested on: Candida albicans; experiment: Antifungal activity against Candida albicans after 3 to 4 days by serial plate dilution method
[9] = tested on: Mycobacterium tuberculosis; experiment: Antitubercular activity against Mycobacterium tuberculosis H37Rv after 7 days by resazurin assay; details: 168 h; outline: as §3
[10] = tested on: Staphylococcus aureus; experiment: Antibacterial activity against Staphylococcus aureus ATCC 25923 after 16 to 18 hrs by serial plate dilution method
[11] = tested on: Trichophyton mentagrophytes; experiment: Antifungal activity against Trichophyton mentagrophytes at MIC after 3 to 4 days; outline: as §2
[12] = tested on: Bacillus subtilis; experiment: Antibacterial activity against Bacillus subtilis after 16 to 18 hrs by […]
[13] = tested on: Escherichia coli; experiment: Antibacterial activity against Escherichia coli ATCC 25922 at MIC after 3 to 4 days; outline: as §1
[14] = tested on: Aspergillus flavus; experiment: Antifungal activity against Aspergillus flavus NCIM N0.524 at MIC after 3 to 4 days; outline: as §2
[15] = tested on: Mycolicibacterium smegmatis; experiment: Antitubercular activity against Mycobacterium smegmatis ATCC 19420 after 7 days by resazurin assay; details: ATCC 19420, 168 h
Outline: (§4)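 Middlebrook 7H9 broth with 10% OADC, culture adjusted to McFarland 2. 50 µL culture added to 150 µL fresh medium. Stocks at 2 mg/mL in DMF, tested first at 1, 10 and 100 µg/mL, then at 0.3125-5 µg/mL. DMF controls. After 7 days at 37 °C, 0.01% resazurin added. Blue-to-pink change read for MIC.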

[16] = tested on: Aspergillus fumigatus; experiment: Antifungal activity against Aspergillus fumigatus NCIM N0.902 after 3 to 4 days by serial plate dilution method
[17] = tested on: Trichophyton mentagrophytes; experiment: Antifungal activity against Trichophyton mentagrophytes after 3 to 4 days by serial plate dilution method
[18] = tested on: Aspergillus flavus; experiment: Antifungal activity against Aspergillus flavus NCIM N0.524 after 3 to 4 days by serial plate dilution method
[19] = tested on: Bacillus subtilis; experiment: Antibacterial activity against Bacillus subtilis at MIC after 3 to 4 days; outline: as §1
[20] = tested on: Talaromyces marneffei; experiment: Antifungal activity against Penicillium marneffei after 3 to 4 days by serial plate dilution method
[21] = tested on: Klebsiella pneumoniae; experiment: Antibacterial activity against Klebsiella pneumoniae after 16 to 18 hrs by […]
[22] = tested on: Staphylococcus aureus; experiment: Antibacterial activity against Staphylococcus aureus ATCC 25923 at […] after 3 to 4 days; outline: as §1
[23] = tested on: Aspergillus fumigatus; experiment: Antifungal activity against Aspergillus fumigatus NCIM N0.902 at MIC after 3 to 4 days; outline: as §2
[24] = tested on: Mycolicibacterium fortuitum; experiment: Antitubercular activity against Mycobacterium fortuitum ATCC 19542 after 7 days by resazurin assay; details: ATCC 19542, 168 h; outline: as §4

SMILES | diameter of the inhibition zone (DIZ) [1] [mm] | diameter of the inhibition zone (DIZ) [2] [mm] | diameter of the inhibition zone (DIZ) [3] [mm] | MIC [4] [µg/mL] | diameter of the inhibition zone (DIZ) [5] [mm] | growth inhibition (GI) [6] [%] | MIC [7] [µg/mL] | MIC [8] [µg/mL] | MIC [9] [µg/mL] | MIC [10] [µg/mL] | diameter of the inhibition zone (DIZ) [11] [mm] | MIC [12] [µg/mL] | diameter of the inhibition zone (DIZ) [13] [mm] | diameter of the inhibition zone (DIZ) [14] [mm] | MIC [15] [µg/mL] | MIC [16] [µg/mL] | MIC [17] [µg/mL] | MIC [18] [µg/mL] | diameter of the inhibition zone (DIZ) [19] [mm] | MIC [20] [µg/mL] | further results
N#CCCc1cccc(C(=O)OCc2csc(N)n2)c1 | 16 | 16 | 11 | 6.25 (≈ 21.8 µM) | 11 | 95 | 6.25 (≈ 21.8 µM) | 12.5 (≈ 43.5 µM) | 0.625 (≈ 2.18 µM) | 6.25 (≈ 21.8 µM) | <10 | 6.25 (≈ 21.8 µM) | 16 | 16 | 1 (≈ 3.48 µM) | 25 (≈ 87 µM) | 25 (≈ 87 µM) | 6.25 (≈ 21.8 µM) | 16 | 6.25 (≈ 21.8 µM) | MIC [21]: 12.5 µg/mL (≈ 43.5 µM); diameter of the inhibition zone (DIZ) [22]: 16 mm; diameter of the inhibition zone (DIZ) [23]: <10 mm; MIC [24]: 10 µg/mL (≈ 34.8 µM)
Nc1nc(COC(=O)c2c(F)cccc2Cl)cs1 | 11 | <10 | 11 | 25 (≈ 87.2 µM) | 11 | 95 | 12.5 (≈ 43.6 µM) | 12.5 (≈ 43.6 µM) | 0.625 (≈ 2.18 µM) | 6.25 (≈ 21.8 µM) | <10 | 6.25 (≈ 21.8 µM) | <10 | <10 | 10 (≈ 34.9 µM) | 25 (≈ 87.2 µM) | 25 (≈ 87.2 µM) | 25 (≈ 87.2 µM) | 16 | 25 (≈ 87.2 µM) | MIC [21]: 12.5 µg/mL (≈ 43.6 µM); diameter of the inhibition zone (DIZ) [22]: 16 mm; diameter of the inhibition zone (DIZ) [23]: <10 mm; MIC [24]: 10 µg/mL (≈ 34.9 µM)
Nc1nc(COC(=O)c2c(Cl)cc(Cl)cc2Cl)cs1 | <10 | 16 | 16 | 25 (≈ 74 µM) | 11 | <90 | 25 (≈ 74 µM) | 6.25 (≈ 18.5 µM) | 10 (≈ 29.6 µM) | 6.25 (≈ 18.5 µM) | 16 | 6.25 (≈ 18.5 µM) | <10 | 16 | > 100 | 6.25 (≈ 18.5 µM) | 6.25 (≈ 18.5 µM) | 6.25 (≈ 18.5 µM) | 16 | 6.25 (≈ 18.5 µM) | MIC [21]: 12.5 µg/mL (≈ 37 µM); diameter of the inhibition zone (DIZ) [22]: 16 mm; diameter of the inhibition zone (DIZ) [23]: 16 mm; MIC [24]: > 100 µg/mL
Nc1nc(COC(=O)Cc2ccccc2OC(F)(F)F)cs1 | <10 | 16 | 16 | 12.5 (≈ 37.6 µM) | <10 | <90 | 25 (≈ 75.2 µM) | 6.25 (≈ 18.8 µM) | 5 (≈ 15 µM) | 12.5 (≈ 37.6 µM) | 16 | 12.5 (≈ 37.6 µM) | 11 | 16 | > 100 | 6.25 (≈ 18.8 µM) | 6.25 (≈ 18.8 µM) | 6.25 (≈ 18.8 µM) | 11 | 6.25 (≈ 18.8 µM) | MIC [21]: 25 µg/mL (≈ 75.2 µM); diameter of the inhibition zone (DIZ) [22]: 11 mm; diameter of the inhibition zone (DIZ) [23]: 16 mm; MIC [24]: > 100 µg/mL
Nc1nc(COC(=O)c2ccccc2)cs1 | <10 | <10 | <10 | 25 (≈ 107 µM) | 16 | 0 | 25 (≈ 107 µM) | 25 (≈ 107 µM) | > 100 | 6.25 (≈ 26.7 µM) | <10 | 6.25 (≈ 26.7 µM) | <10 | <10 | > 100 | 25 (≈ 107 µM) | 25 (≈ 107 µM) | 25 (≈ 107 µM) | 16 | 25 (≈ 107 µM) | MIC [21]: 6.25 µg/mL (≈ 26.7 µM); diameter of the inhibition zone (DIZ) [22]: 16 mm; diameter of the inhibition zone (DIZ) [23]: <10 mm; MIC [24]: > 100 µg/mL
N#Cc1ccc(C(=O)OCc2csc(N)n2)cn1 | 16 | <10 | <10 | 6.25 (≈ 24 µM) | 16 | 0 | 6.25 (≈ 24 µM) | 25 (≈ 96.1 µM) | > 100 | 6.25 (≈ 24 µM) | 16 | 6.25 (≈ 24 µM) | 16 | <10 | > 100 | 6.25 (≈ 24 µM) | 6.25 (≈ 24 µM) | 25 (≈ 96.1 µM) | 16 | 25 (≈ 96.1 µM) | MIC [21]: 6.25 µg/mL (≈ 24 µM); diameter of the inhibition zone (DIZ) [22]: 16 mm; diameter of the inhibition zone (DIZ) [23]: 16 mm; MIC [24]: > 100 µg/mL
Nc1nc(COC(=O)C2(c3ccc(Cl)cc3)CC2)cs1 | 11 | <10 | <10 | 6.25 (≈ 20.2 µM) | 16 | 90 | 12.5 (≈ 40.5 µM) | 25 (≈ 81 µM) | 1 (≈ 3.24 µM) | 12.5 (≈ 40.5 µM) | <10 | 12.5 (≈ 40.5 µM) | 16 | <10 | 1 (≈ 3.24 µM) | 25 (≈ 81 µM) | 25 (≈ 81 µM) | 25 (≈ 81 µM) | 11 | 25 (≈ 81 µM) | MIC [21]: 6.25 µg/mL (≈ 20.2 µM); diameter of the inhibition zone (DIZ) [22]: 11 mm; diameter of the inhibition zone (DIZ) [23]: <10 mm; MIC [24]: 1.25 µg/mL (≈ 4.05 µM)
Nc1nc(COC(=O)c2ccccc2[N+](=O)[O-])cs1 | <10 | 11 | <10 | 12.5 (≈ 44.8 µM) | 16 | 95 | 25 (≈ 89.5 µM) | 25 (≈ 89.5 µM) | 0.625 (≈ 2.24 µM) | 12.5 (≈ 44.8 µM) | <10 | 12.5 (≈ 44.8 µM) | 11 | <10 | 10 (≈ 35.8 µM) | 25 (≈ 89.5 µM) | 25 (≈ 89.5 µM) | 25 (≈ 89.5 µM) | 11 | 12.5 (≈ 44.8 µM) | MIC [21]: 6.25 µg/mL (≈ 22.4 µM); diameter of the inhibition zone (DIZ) [22]: 11 mm; diameter of the inhibition zone (DIZ) [23]: <10 mm; MIC [24]: 10 µg/mL (≈ 35.8 µM)
